Source: ChEMBL document CHEMBL1134597, “Identification of alkylidene hydrazides as glucagon receptor antagonists” (J Med Chem, 2001)

target: T1, Glucagon receptor (Homo sapiens, UniProt P47871); experiment: Binding affinity towards human Glucagon Receptor by the displacement of [125I]-glucagon
Summary of the method: (§1)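 Competition binding of [125I]glucagon (~25 000 cpm) to plasma membranes (~0.5 μg) from BHK cells transfected with cloned human glucagon receptor; 25 mM HEPES pH 7.4, 0.1% BSA; run in duplicate, 1 h at 37 °C. Bound and free separated by vacuum filtration on GF/C filters, then scintillation counting; IC50 determined.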

T1 sequence (P47871 whole entry): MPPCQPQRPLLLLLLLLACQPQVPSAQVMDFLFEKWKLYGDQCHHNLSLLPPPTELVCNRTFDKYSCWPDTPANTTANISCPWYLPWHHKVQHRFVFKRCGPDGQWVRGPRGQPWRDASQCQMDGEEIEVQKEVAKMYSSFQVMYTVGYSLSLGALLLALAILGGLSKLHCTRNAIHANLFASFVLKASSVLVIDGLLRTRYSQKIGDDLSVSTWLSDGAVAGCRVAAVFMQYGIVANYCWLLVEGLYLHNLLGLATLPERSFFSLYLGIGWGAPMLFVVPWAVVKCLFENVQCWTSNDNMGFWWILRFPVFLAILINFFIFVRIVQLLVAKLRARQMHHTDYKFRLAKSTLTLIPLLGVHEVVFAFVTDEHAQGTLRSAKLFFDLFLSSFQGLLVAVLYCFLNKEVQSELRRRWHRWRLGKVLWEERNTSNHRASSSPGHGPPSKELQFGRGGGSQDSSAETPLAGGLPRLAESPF

Compound | IC50 [µM]
O=C(N/N=C/c1ccc(O)c2ccccc12)c1ccc(O)c(Cl)c1 | 0.2

test system: not listed separately; experiment: pA2 value for the compound was calculated
Summary of the method: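 BHK cells expressing cloned human glucagon receptor (10^6/mL) in HEPES pH 7.4 buffer with 0.1 mM IBMX and 0.2% BSA. Cells pretreated 10 min at 37 °C with several antagonist concentrations, then challenged with increasing glucagon for 20 min. cAMP measured by RIA; pA2 obtained by Schild analysis of rightward-shifted glucagon concentration-response curves.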

Compound | pA2
O=C(N/N=C/c1ccc(O)c2ccccc12)c1ccc(O)c(Cl)c1 | 6.99

target: T1, Glucagon receptor; experiment: Binding affinity for human Glucagon Receptor; summary of the method: as §1

Compound | IC50 [µM]
O=C(N/N=C/c1ccc(O)c2ccccc12)c1ccc2[nH]ccc2c1 | > 100
COc1cc(C(=O)N/N=C/c2ccc(N(C)C)c3ccccc23)ccc1O | 8.1
COc1cc(C(=O)N/N=C/c2ccc(/C=C/c3ccccc3)cc2)ccc1O | > 100
COc1ccc(/C=N/NC(=O)c2ccc(O)c(OC)c2)cc1 | > 100
COc1cc(/C=N/NC(=O)c2cccc3ccccc23)ccc1O | > 100
O=C(N/N=C/c1ccc(O)c2ccccc12)c1ccc(O)cc1 | 1.2
COc1cc(C(=O)N/N=C/c2ccc(C(C)C)cc2)ccc1O | 43
COc1cc(C(=O)N/N=C/c2ccnc3ccccc23)ccc1O | 10
COc1cc(C(=O)N/N=C/c2ccc(O)c3ccccc23)ccc1O | 0.72
O=C(N/N=C/c1ccc(O)c2ccccc12)c1ccc2nccnc2c1 | > 100
Nc1cc(C(=O)N/N=C/c2ccc(O)c3ccccc23)ccc1O | 2
CCn1c2ccccc2c2cc(/C=N/NC(=O)c3ccc(O)c(OC)c3)ccc21 | 6.3
O=C(N/N=C/c1ccc(O)c2ccccc12)c1ccc(O)cc1O | 28
COc1cc(C(=O)N/N=C/c2ccc(-c3ccccc3)cc2)ccc1O | 26
O=C(N/N=C/c1ccc(O)c2ccccc12)c1ccc(O)c(O)c1 | 3.4
COc1ccc(/C=N/NC(=O)c2ccc(O)cc2)c2ccccc12 | 4.9
COc1cc(C(=O)N/N=C/c2ccc(OC)c3ccccc23)ccc1O | 2.9
O=C(NNCc1cccc2ccccc12)c1ccc(O)cc1 | > 100
COc1cc(C(=O)N/N=C/c2ccc(-c3ccc(C)c(Cl)c3)o2)ccc1O | 12
O=C(N/N=C/c1ccc(O)c2ccccc12)c1ccc(O)c(Br)c1 | 0.83

Compound | IC50 [µM]
O=C(N/N=C/c1ccc(O)c2ccccc12)c1ccc(O)c(F)c1 | 0.39
COc1cc(C(=O)N/N=C/c2cccc3ccccc23)ccc1O | 4.8
O=C(N/N=C/c1ccc(O)c2ccccc12)c1ccc(O)c(CN2CCOCC2)c1 | > 100
COc1cc(C(=O)N/N=C/c2ccc(C(C)(C)C)cc2)ccc1O | 29
COc1cccc(C(=O)N/N=C/c2ccc(OC)c3ccccc23)c1 | > 100
COc1ccc(/C=N/NC(=O)c2ccc(O)c(OC)c2)cc1O | > 100
O=C(N/N=C/c1ccc(O)c2ccccc12)c1cc(Cl)c(O)c(Cl)c1 | 34
O=C(O)c1ccc(C(=O)N/N=C/c2ccc(O)c3ccccc23)cc1 | > 100
COc1cc(C(=O)N/N=C/c2cccc(Oc3cccc(C(F)(F)F)c3)c2)ccc1O | 4.9
O=C(N/N=C/c1ccc(O)c2ccccc12)c1ccc(O)nc1 | > 100
COc1cc(C(=O)N/N=C/c2ccc(OC(F)(F)F)cc2)ccc1O | 43
COc1cc(C(=O)N/N=C/c2ccc(O)cc2)ccc1O | > 100
COc1cc(C(=O)N/N=C/c2c[nH]c3ccccc23)ccc1O | 23
O=C(N/N=C/c1ccc(O)c2ccccc12)c1cc2cc(O)ccc2[nH]1 | > 100
COc1cc(C(=O)N/N=C/c2cnc(O)nc2O)ccc1O | > 100
COc1cc(C(=O)N/N=C/c2ccc(O)c3ccccc23)cc(Cl)c1O | 60
O=C(N/N=C/c1cccc2ccccc12)c1ccc(O)cc1 | 1.8
COc1cc(C(=O)N/N=C/c2[nH]cnc2C)ccc1O | > 100
COc1cc(C(=O)N/N=C(\C)c2cccc3ccccc23)ccc1O | > 100
Nc1ccc(C(=O)N/N=C/c2ccc(O)c3ccccc23)cc1 | > 100

target: Glucagon receptor (Rattus norvegicus, UniProt P30082); experiment: Binding affinity towards rat Glucagon Receptor
Summary of the method: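 Plasma membranes prepared from livers of male Wistar rats (2 μg protein) incubated with ~50 000 CPM 125I-glucagon in 50 mM HEPES, 5 mM EGTA, 5 mM MgCl2, 0.005% tween-20, pH 7.4. Samples diluted in DMSO. Nonspecific binding defined with excess unlabeled glucagon; 2 h at 30 °C; vacuum filtration, gamma counting; curve fitting gave IC50.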

Chain of Glucagon receptor (Rattus norvegicus, UniProt P30082) (P30082 whole entry): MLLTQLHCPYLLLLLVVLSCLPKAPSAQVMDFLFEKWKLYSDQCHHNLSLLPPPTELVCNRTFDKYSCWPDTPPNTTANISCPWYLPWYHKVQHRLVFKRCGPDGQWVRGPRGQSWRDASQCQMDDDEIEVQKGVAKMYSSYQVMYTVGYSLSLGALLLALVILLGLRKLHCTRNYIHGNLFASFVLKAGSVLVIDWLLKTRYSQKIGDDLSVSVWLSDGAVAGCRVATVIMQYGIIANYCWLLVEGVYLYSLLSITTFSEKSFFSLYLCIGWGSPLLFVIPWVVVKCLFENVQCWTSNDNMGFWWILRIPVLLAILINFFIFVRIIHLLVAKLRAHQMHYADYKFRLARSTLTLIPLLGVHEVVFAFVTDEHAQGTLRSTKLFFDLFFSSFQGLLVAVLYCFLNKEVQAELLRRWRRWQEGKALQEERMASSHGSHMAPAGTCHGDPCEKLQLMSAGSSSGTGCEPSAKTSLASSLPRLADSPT

Compound | IC50 [µM]
O=C(N/N=C/c1ccc(O)c2ccccc12)c1ccc(O)c(Cl)c1 | 0.027
